According to publication PMC7446891 (Bioorganic & medicinal chemistry, 2020):

Target: EphA2 (Homo sapiens, UniProt P29317)
Assay: EphA2 activation
Type: cell-based
Conditions: 2 μM in 0.1% DMSO, 1hr, U251 EphA2 cells, vs DMSO control
Method in brief: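 EphA2-overexpressing U251 cells were seeded at 100,000/well, grown 24 h, then given 2 μM test compound in 0.1% DMSO (1 hr per legend; methods text gives 30 min), with 0.1% DMSO vehicle. Cells were lysed 20 min in modified RIPA (pH 7.4, vanadate, NaF, protease inhibitors), immunoprecipitated, then blotted for pEphA/B (1:500) and EphA2 (1:1000), HRP anti-rabbit, chemiluminescence. Bands were quantified by densitometry, 3 experiments, unpaired t-test vs DMSO.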

EphA2, sequence (P29317 24-976): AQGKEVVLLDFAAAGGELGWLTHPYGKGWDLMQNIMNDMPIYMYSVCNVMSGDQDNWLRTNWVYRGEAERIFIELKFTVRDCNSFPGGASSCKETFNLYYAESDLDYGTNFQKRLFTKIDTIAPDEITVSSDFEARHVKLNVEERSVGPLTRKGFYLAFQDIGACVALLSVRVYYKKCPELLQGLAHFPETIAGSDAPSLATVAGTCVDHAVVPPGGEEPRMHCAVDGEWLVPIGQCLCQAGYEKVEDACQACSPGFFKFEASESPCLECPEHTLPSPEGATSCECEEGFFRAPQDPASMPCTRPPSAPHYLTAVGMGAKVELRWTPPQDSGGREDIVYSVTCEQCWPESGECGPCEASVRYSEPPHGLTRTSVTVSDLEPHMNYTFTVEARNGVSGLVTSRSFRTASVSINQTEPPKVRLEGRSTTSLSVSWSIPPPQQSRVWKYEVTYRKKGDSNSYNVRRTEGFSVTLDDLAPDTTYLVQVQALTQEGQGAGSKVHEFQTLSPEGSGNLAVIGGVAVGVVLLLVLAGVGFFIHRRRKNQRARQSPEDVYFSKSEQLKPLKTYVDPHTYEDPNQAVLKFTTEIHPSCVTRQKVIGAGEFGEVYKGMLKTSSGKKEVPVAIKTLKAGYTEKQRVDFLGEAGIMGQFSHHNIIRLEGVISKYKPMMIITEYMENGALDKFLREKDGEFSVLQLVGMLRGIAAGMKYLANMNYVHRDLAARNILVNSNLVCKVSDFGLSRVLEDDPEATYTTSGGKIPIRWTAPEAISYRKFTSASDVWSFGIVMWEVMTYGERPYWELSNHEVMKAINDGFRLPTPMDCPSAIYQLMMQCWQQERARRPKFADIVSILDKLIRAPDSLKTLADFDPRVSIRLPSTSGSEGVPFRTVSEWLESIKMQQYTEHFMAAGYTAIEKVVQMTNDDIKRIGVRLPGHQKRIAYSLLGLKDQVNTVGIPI

Row | Compound | EphA2 phosphorylation (pEphA/B vs total EphA2)
1 | COc1cc2nc(N3CCN(C(=O)c4cccc(NC(=O)OCCOCCOCCOC(=O)Nc5cccc(C(=O)N6CCN(c7nc(N)c8cc(OC)c(OC)cc8n7)CC6)c5)c4)CC3)nc(N)c2cc1OC [Compound 7bg, (ethane-1,2-diylbis(oxy))bis(ethane-2,1-diyl)bis((3-(4-(4-amino-6,7-dimethoxyquinazolin-2-yl)piperazine-1-carbonyl)phenyl)carbamate)] | statistical significance compared to control
2 | COc1cc2nc(N3CCN(C(=O)OCCOC(=O)N4CCN(c5nc(N)c6cc(OC)c(OC)cc6n5)CC4)CC3)nc(N)c2cc1OC [Compound 3d, ethane-1,2-diyl bis(4-(4-amino-6,7-dimethoxyquinazolin-2-yl)piperazine-1-carboxylate)] | did not show clear EphA2 activation
3 | COc1cc2nc(N3CCN(C(=O)Oc4ccc(C(C)(C)c5ccc(OC(=O)N6CCN(c7nc(N)c8cc(OC)c(OC)cc8n7)CC6)cc5)cc4)CC3)nc(N)c2cc1OC [Compound 3e, propane-2,2-diylbis(4,1-phenylene)bis(4-(4-amino-6,7-dimethoxyquinazolin-2-yl)piperazine-1-carb oxylate)] | better activity to induce EphA2 phosphorylation
